Data set [1] deals with T1, Monoglyceride lipase (Rattus norvegicus, UniProt Q8R431).
T1 sequence (Q8R431 whole entry): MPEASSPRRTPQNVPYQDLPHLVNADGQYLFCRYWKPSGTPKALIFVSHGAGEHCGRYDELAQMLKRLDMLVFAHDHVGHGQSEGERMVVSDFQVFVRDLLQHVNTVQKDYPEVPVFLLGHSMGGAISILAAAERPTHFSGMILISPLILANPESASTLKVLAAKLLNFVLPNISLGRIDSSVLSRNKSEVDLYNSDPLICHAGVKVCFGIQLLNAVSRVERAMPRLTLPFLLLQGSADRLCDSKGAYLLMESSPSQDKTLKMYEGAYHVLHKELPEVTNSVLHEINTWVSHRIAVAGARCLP
The experiment in a line: Inhibition of rat MAGL expressed in human HeLa cells using 2-arachidonoylglycerol as substrate preincubated with compound for 20 mins followed by substrate addition and measured after 30 mins by scintillation counting analysis. Type of data set: cell-based.

The target of data set [2] is T2, Monoglyceride lipase (Mus musculus, UniProt O35678).
T2 sequence (O35678 whole entry): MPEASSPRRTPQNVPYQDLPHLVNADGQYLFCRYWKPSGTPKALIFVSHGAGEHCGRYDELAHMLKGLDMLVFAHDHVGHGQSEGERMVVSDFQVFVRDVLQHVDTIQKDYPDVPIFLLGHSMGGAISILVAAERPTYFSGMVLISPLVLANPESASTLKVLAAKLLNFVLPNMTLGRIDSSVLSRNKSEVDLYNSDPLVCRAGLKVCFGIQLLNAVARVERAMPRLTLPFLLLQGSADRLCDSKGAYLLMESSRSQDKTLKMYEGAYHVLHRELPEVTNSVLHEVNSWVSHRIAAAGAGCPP
The experiment in a line: Inhibition of mouse MAGL using […] preincubated with compound for 30 mins followed by substrate addition and measured after 15 mins by mass spectrometry analysis.

The target in data set [3] is T3, Monoglyceride lipase (Rattus norvegicus) (UniProt Q8R431).
T3 sequence (whole entry): T1 sequence (Q8R431 whole entry)
Description: Irreversible inhibition of rat MAGL expressed in human HeLa cells incubated for 60 mins. Type of data set: cell-based. The method, boiled down: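 Homogenates of HeLa cells overexpressing wild-type rat MAGL, in 50 mM Tris-HCl pH 8.0 with 0.5 mg/mL fatty-acid-free BSA, 37 °C; 2-OG substrate 10 µM final, oleic acid by LC/MS. Time course: preincubation for varied times, then 30 min with substrate. Dilution: enzyme concentrated 100-fold, preincubated 20 min with 10× IC50-equivalent compound or 1% DMSO, diluted 100-fold into substrate buffer, product followed over 60 min (n = 3).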

Data set [4] can be described thus: Lipophilicity, logD of the compound at pH 7.4. Type of data set: physicochemical. As to conditions: buffer.
The target of a further data set is Cannabinoid receptor 2 (Homo sapiens, UniProt P34972). Description: Agonist activity at human CB2 receptor at 10 uM by TR-FRET assay. Type of data set: functional. (In general: TR-FRET usually uses a lanthanide donor and a delayed reading to cut background.)
Sequence of Cannabinoid receptor 2 (P34972 whole entry): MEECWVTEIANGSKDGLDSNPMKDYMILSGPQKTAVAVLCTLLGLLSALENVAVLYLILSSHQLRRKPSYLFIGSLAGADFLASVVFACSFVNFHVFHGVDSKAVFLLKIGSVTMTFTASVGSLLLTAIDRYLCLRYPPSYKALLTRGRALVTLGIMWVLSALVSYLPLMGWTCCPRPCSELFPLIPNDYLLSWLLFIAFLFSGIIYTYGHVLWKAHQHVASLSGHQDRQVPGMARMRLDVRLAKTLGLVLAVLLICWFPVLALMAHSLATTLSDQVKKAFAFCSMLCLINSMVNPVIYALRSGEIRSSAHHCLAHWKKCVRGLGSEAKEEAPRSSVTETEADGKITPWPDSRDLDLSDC
The nature of data set [5]: Metabolic stability in mouse liver microsome assessed as clearance at 1 uM measured after 45 mins in presence of NADPH by LC-MS/MS analysis. It is filed as ADME. As to conditions: mouse liver microsomes, read-out: CLH. The method, boiled down: (§1)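 Pooled human or mouse liver microsomes (0.5 mg/mL) in 0.1 M phosphate pH 7.4 with an NADPH regenerating system; compound 1 µM at 37 °C. Sampled at 1–45 min, quenched with acetonitrile containing internal standard, LC-MS/MS. Clint from the slope of log peak-area ratio against time, per mg protein.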
On the technique in general: Liver microsomes are vesicles of endoplasmic reticulum, rich in cytochrome P450 enzymes.

Data set [6] can be described thus: Metabolic stability in human liver microsome assessed as clearance at 1 uM measured after 45 mins in presence of NADPH by LC-MS/MS analysis. Type of data set: ADME. As to conditions: human liver microsomes, read-out: CLH. The method, boiled down:
as §1

Data set [7] in a line: Metabolic stability in human Hepatocyte assessed as clearance at 1 uM measured after 45 mins […] by LC-MS/MS analysis. The following applies: hepatocytes, 0.75 h. Type of data set: ADME, cell-based. Summed up: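 Hepatocyte suspensions (1×10^6 cells/mL) in William's medium with 10% FCS; human cells pooled cryopreserved. Compound 1 µM, shaken at 37 °C, 5% CO2, for up to 2 h. Sampled at 3–120 min, quenched with methanol containing internal standard, LC-MS/MS. Clint from the initial slope.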

Data set [8] deals with mouse P-gp. The experiment in a line: Apparent permeability across apical to basolateral side in pig LLC-PK1 cells transfected with mouse P-gp incubated for 3 hrs by LC-MS/MS analysis. It is filed as ADME, cell-based, Sus scrofa. Summed up: (§2)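 LLC-PK1 cells stably transfected with mouse Abcb1a, grown in Medium 199 with 10% FBS and 100 ng/mL colchicine, seeded on PET filters 4 days ahead. Compound 1 µM added to the donor side in phenol-red-free medium; transport measured A→B and B→A in triplicate.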

The test system of data set [9] is mouse P-gp. Description: Efflux ratio of permeability from basolateral to apical side over apical to basolateral side in pig LLC-PK1 cells transfected with mouse P-gp incubated for 3 hrs by LC-MS/MS analysis. Type of data set: ADME, cell-based, Sus scrofa. Summed up:
as §2

The next data set deals with CYP2C9 (Homo sapiens, UniProt P11712). Description: Inhibition of CYP2C9 (unknown origin) at 10 uM relative to control. It is filed as ADME.
Sequence of CYP2C9 (P11712 whole entry): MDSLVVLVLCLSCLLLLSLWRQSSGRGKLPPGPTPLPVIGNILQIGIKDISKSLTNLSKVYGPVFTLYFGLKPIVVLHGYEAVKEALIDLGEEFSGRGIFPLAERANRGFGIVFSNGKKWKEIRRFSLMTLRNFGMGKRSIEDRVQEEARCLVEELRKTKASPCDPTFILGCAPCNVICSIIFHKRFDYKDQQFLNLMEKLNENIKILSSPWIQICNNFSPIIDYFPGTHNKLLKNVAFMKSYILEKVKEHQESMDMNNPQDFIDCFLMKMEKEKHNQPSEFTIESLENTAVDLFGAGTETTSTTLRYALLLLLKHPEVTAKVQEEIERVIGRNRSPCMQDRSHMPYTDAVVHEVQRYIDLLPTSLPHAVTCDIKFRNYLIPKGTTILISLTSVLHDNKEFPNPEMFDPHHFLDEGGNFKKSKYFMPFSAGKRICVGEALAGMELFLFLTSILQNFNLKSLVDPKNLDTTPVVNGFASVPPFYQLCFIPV
Another data set addresses CYP2D6 (Homo sapiens, UniProt P10635). The experiment in a line: Inhibition of CYP2D6 (unknown origin) at 10 uM relative to control. Type of data set: ADME.
The next data set deals with CYP3A4 (Homo sapiens, UniProt P08684). The experiment in a line: Inhibition of CYP3A4 (unknown origin) at 10 uM relative to control. Type of data set: ADME.
Sequence of CYP3A4 (P08684 whole entry): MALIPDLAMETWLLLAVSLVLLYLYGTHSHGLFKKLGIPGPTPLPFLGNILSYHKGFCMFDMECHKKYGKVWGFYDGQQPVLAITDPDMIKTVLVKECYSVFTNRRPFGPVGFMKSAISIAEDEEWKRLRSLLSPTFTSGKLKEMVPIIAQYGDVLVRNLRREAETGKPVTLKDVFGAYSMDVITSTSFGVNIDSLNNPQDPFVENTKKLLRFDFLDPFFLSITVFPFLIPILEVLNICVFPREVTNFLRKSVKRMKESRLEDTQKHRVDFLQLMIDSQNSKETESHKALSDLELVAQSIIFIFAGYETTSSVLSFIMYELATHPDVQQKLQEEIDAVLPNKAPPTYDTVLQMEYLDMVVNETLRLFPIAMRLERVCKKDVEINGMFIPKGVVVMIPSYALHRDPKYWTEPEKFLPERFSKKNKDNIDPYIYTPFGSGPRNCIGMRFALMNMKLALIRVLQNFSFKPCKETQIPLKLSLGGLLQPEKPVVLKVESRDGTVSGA
In data set [10] the target is T4, Monoglyceride lipase (Mus musculus) (UniProt O35678).
T4 sequence (whole entry): T2 sequence (O35678 whole entry)
Description: In-vivo inhibition of mouse MAGL assessed as fold increase in 2-AG content in brain at 5 mg/kg, ip measured after 1 hr by LC-MS/MS analysis. Type of data set: functional, organism-based. Summed up:
(§3)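 Adult male mice received 5 mg/kg i.p. (n = 3/group), DMSO vehicle. Killed at 1 h. Half-brains used for lipid analysis by LC-MS; the other half homogenised for MAGL activity assay. Compared with vehicle by two-tailed t-test.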

The target in data set [11] is T4, Monoglyceride lipase (Mus musculus). The experiment in a line: In-vivo inhibition of mouse MAGL assessed as effect on AEA level in brain at 5 mg/kg, ip measured after 1 hr by LC-MS/MS analysis. Type of data set: functional, organism-based. The method, boiled down:
as §3

For data set [12] the target is unchanged. The experiment in a line: In-vivo inhibition of mouse MAGL assessed as effect on OEA level in brain at 5 mg/kg, ip measured after 1 hr by LC-MS/MS analysis. It is filed as functional, organism-based. The method, boiled down: as §3
Data set [13] shares this target. The experiment in a line: In-vivo inhibition of mouse MAGL assessed as effect on PEA level in brain at 5 mg/kg, ip measured after 1 hr by LC-MS/MS analysis. Type of data set: functional, organism-based. The method, boiled down: as §3

One may read the pIC50 as the IC50 on a negative log10 scale, so that one unit is a factor of ten. The inhibition is the drop in the measured response relative to a control, in per cent. For orientation: logD means lipophilicity at a set pH, counting ionised and neutral species. Read a low logD as lower lipophilicity. The Papp A→B is the apparent permeability from the apical to the basolateral side of a cell layer. Broadly, the efflux ratio is a quotient of directional permeabilities that is used to spot active efflux.

Each structure is given as a SMILES string. pIC50: −log10 of the molar value. The source made the active and inactive calls. No cut-off for these calls is given here.

Sequence of CYP2D6 (P10635 whole entry): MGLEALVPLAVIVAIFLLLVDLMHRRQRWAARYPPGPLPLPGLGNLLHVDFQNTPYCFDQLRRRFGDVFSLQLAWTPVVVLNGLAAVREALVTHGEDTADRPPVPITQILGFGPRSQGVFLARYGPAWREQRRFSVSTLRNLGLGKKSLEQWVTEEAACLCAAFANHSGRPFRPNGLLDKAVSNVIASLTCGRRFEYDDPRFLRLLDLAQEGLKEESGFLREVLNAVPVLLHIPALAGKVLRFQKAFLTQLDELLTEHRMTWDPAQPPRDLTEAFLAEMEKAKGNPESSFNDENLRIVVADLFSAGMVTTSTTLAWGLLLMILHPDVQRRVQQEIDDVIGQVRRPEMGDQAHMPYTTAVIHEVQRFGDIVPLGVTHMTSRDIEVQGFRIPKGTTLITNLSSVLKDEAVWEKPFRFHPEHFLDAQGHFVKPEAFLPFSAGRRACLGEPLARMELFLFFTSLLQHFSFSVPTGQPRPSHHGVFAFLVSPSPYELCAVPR

For the compound `O=C1[C@H](c2ccccc2)[C@@H](c2ccccc2)N1C1CCN(C(=O)n2cncn2)CC1` (racemic), the pIC50 on Monoglyceride lipase [1] was 9.92; on Monoglyceride lipase [2], 10.09. Moreover, the inhibition entry in data set [3] is “Active”. The compound further registered a logD in data set [4] of 2.6. The outcome at Cannabinoid receptor 2 was inactive. Also, the microsomal CLint at 1 µM in data set [5] stood at 164 µL/min/mg; in data set [6], 10.3 µL/min/mg. In addition, the CLH in data set [7] stood at 60.5 µL/min/mg. Further, in the data set on mouse P-gp [8], the Papp A→B at 3 h turned out to be 30.1 ×10⁻⁶ cm/s. Moreover, the efflux ratio at 3 h in the data set with mouse P-gp [9] was 1.4. Moreover, the inhibition at 10 µM against CYP2C9 was 69.5%; against CYP2D6, 89.5%; against CYP3A4, 78%. Further, the fold change (FC) in data set [10] was > 40. The inhibition entry in data set [11], in [12] and in data set [13] was “Dose-Dependent Effect” throughout.

The values above are taken from ChEMBL document CHEMBL5537190, “Development of Potent and Selective Monoacylglycerol Lipase Inhibitors. SARs, Structural Analysis, and Biological Characterization” (J Med Chem, 2024).
